Experimental findings from ChEMBL document CHEMBL3758168, “Hybrid triazoles: Design and synthesis as potential dual inhibitor of growth and efflux inhibition in tuberculosis” (Eur J Med Chem, 2016) are described below.

Experiment [1] relates to Mycolicibacterium smegmatis. As to the kind of experiment: Anti-tubercular activity against Mycobacterium smegmatis MC2 155 ATCC 700084 after 3 days by microdilution method. The settings on record: MC2 155 ATCC 700084, 72 h. In kind it is functional. In outline:
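M. smegmatis mc2155 grown in MB7H9 + 10% OADC at 37 °C with shaking to OD600 0.8. Inoculum set to 0.5 McFarland, diluted 1:100, and mixed 1:1 with two-fold serial dilutions in MB7H9. Plates incubated 3 days at 37 °C with growth and sterility controls. MIC taken as the lowest concentration with no visible growth.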

A short description of experiment [2]: Cytotoxicity against human MDM assessed as cell viability after 3 days by Alamar blue dye-based fluorocytometric analysis relative to control. The settings on record: 72 h.
The subject of experiment [3] is Mycobacterium tuberculosis. The experiment in a line: Anti-tubercular activity against Mycobacterium tuberculosis H37Rv ATCC 27294T after 7 days by mircodilution method. In kind it is functional. The conditions noted are these: 168 h. In outline:
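H37Rv grown static in MB7H9 + 10% OADC at 37 °C to OD600 0.8, then diluted to about 10^5 cells/ml. Mixed 1:1 with two-fold serial dilutions in MB7H9/OADC and incubated 7 days at 37 °C. MTT added to final 2.5% and plates incubated overnight. MIC is the lowest concentration with no colour change. Run in triplicate.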

In brackets after ≈: the same amount, converted by molar mass.

As for `CCCCSc1nnc(COc2ccccc2C2=NOC(c3ccc(Cl)cc3Cl)C2)n1NC(=O)CCl` (stereo unspecified), the MIC in experiment [1] is 32 µg/mL (≈ 56.2 µM). Besides, the IC50 in experiment [2] is 2.8 µg/mL (≈ 4.92 µM).

As to `CCOC(=O)CC(=O)CSc1nnc(COc2ccccc2C2=NOC(c3ccc(Cl)cc3Cl)C2)n1NC(=O)CCl` (stereo unspecified), the MIC in experiment [1] is 128 µg/mL (≈ 200 µM).

In the case of `CC(=O)Nn1c(S)nnc1COc1ccccc1C1=NOC(c2ccc(Cl)cc2Cl)C1` (stereo unspecified), the lowest concentration to inhibit growth in experiment [1] (MIC) was 8 µg/mL (≈ 16.7 µM). For the same compound, the IC50 in experiment [2] worked out at 1.3 µg/mL (≈ 2.72 µM).

As for `CCOC(=O)CSc1nnc(COc2ccccc2C2=NOC(c3ccc(Cl)cc3Cl)C2)n1NC(C)=O` (stereo unspecified), the MIC in experiment [1] is > 64 µg/mL.

In experiment [1], `CCSc1nnc(COc2ccccc2C2=NOC(c3ccc(Cl)cc3Cl)C2)n1NC(=O)c1ccccc1` (stereo unspecified) had an MIC of 4 µg/mL (≈ 7.04 µM). Further, in experiment [2], the IC50 turned out to be 1.8 µg/mL (≈ 3.17 µM).

As for `NCC[C@H](O)C(=O)N[C@@H]1C[C@H](N)[C@@H](O[C@H]2O[C@H](CN)[C@@H](O)[C@H](O)[C@H]2O)[C@H](O)[C@H]1O[C@H]1O[C@H](CO)[C@@H](O)[C@H](N)[C@H]1O` [AMIKACIN], the MIC in experiment [3] came to 2 µg/mL (≈ 3.42 µM).

The compound `O=C(CCl)Nn1c(S)nnc1COc1ccccc1C1=NOC(c2ccc(Cl)cc2Cl)C1` (stereo unspecified) gave an MIC in experiment [1] of 16 µg/mL (≈ 31.2 µM). For the same compound, in experiment [2], the IC50 was found to be 3.2 µg/mL (≈ 6.24 µM).

Regarding `CCCCSc1nnc(COc2ccccc2C2=NOC(c3ccc(Cl)cc3Cl)C2)n1NC(=O)c1ccccc1` (stereo unspecified), the MIC in experiment [1] is 64 µg/mL (≈ 107 µM). Also, the IC50 in experiment [2] is 2.5 µg/mL (≈ 4.19 µM).

`CCOC(=O)CC(=O)CSc1nnc(COc2ccccc2C2=NOC(c3ccc(Cl)cc3Cl)C2)n1NC(=O)c1ccccc1` (stereo unspecified) returned an MIC in experiment [1] of 512 µg/mL (≈ 766 µM).

As to `CC(=O)Nn1c(COc2ccccc2C2=NOC(c3ccc(Cl)cc3Cl)C2)nnc1SCC(C)C` (stereo unspecified), the MIC in experiment [1] was > 256 µg/mL.

In experiment [3], `CC1COc2c(N3CCN(C)CC3)c(F)cc3c(=O)c(C(=O)O)cn1c23` (stereo unspecified) [OFLOXACIN] returned an MIC of 2 µg/mL (≈ 5.53 µM).

Consider `C/C=C/Sc1nnc(COc2ccccc2C2=NOC(c3ccc(Cl)cc3Cl)C2)n1NC(=O)CCl` (stereo unspecified), for which the MIC in experiment [1] was > 512 µg/mL.

As to `Nn1c(S)nnc1COc1ccccc1C1=NOC(c2ccc(Cl)cc2Cl)C1` (stereo unspecified), in experiment [1], the MIC worked out at 2 µg/mL (≈ 4.58 µM). In experiment [2], the IC50 came to 87.3 µg/mL (≈ 200 µM).

Regarding `C/C=C/Sc1nnc(COc2ccccc2C2=NOC(c3ccc(Cl)cc3Cl)C2)n1NC(=O)c1ccccc1` (stereo unspecified), in experiment [1], the MIC stood at 128 µg/mL (≈ 221 µM).

On to `CC[n+]1c(-c2ccccc2)c2cc(N)ccc2c2ccc(N)cc21.[Br-]` [HOMIDIUM BROMIDE], for which 12.5 µg/mL was the least that counted as inhibitory in experiment [3] (MIC).

Take `C=CCSc1nnc(COc2ccccc2C2=NOC(c3ccc(Cl)cc3Cl)C2)n1NC(C)=O` (stereo unspecified): the lowest concentration to inhibit growth in experiment [1] (MIC) was 256 µg/mL (≈ 494 µM).

In turn, `CC(C)CSc1nnc(COc2ccccc2C2=NOC(c3ccc(Cl)cc3Cl)C2)n1NC(=O)CCl` (stereo unspecified) returned an MIC in experiment [1] of 1020 µg/mL (≈ 1800 µM).

Compound `O=C(CCl)Nn1c(COc2ccccc2C2=NOC(c3ccc(Cl)cc3Cl)C2)nnc1Sc1ccccc1` (stereo unspecified) yielded an MIC in experiment [1] of 128 µg/mL (≈ 217 µM).

In experiment [1], `C=CCSc1nnc(COc2ccccc2C2=NOC(c3ccc(Cl)cc3Cl)C2)n1NC(=O)c1ccccc1` (stereo unspecified) came in with an MIC of 128 µg/mL (≈ 221 µM).

`O=C(Nn1c(COc2ccccc2C2=NOC(c3ccc(Cl)cc3Cl)C2)nnc1Sc1ccccc1)c1ccccc1` (stereo unspecified) registered an MIC in experiment [1] of 256 µg/mL (≈ 415 µM).

Turning to `CC(C)CSc1nnc(COc2ccccc2C2=NOC(c3ccc(Cl)cc3Cl)C2)n1NC(=O)c1ccccc1` (stereo unspecified), the MIC in experiment [1] stood at 512 µg/mL (≈ 858 µM).

Take `CCOC(=O)CSc1nnc(COc2ccccc2C2=NOC(c3ccc(Cl)cc3Cl)C2)n1NC(=O)CCl` (stereo unspecified): in experiment [1], the MIC turned out to be 128 µg/mL (≈ 214 µM).

As to `O=C(Nn1c(S)nnc1COc1ccccc1C1=NOC(c2ccc(Cl)cc2Cl)C1)c1ccccc1` (stereo unspecified), the minimum inhibitory concentration (MIC) in experiment [1] turned out to be 32 µg/mL (≈ 59.2 µM). Further, the IC50 in experiment [2] is 1.7 µg/mL (≈ 3.15 µM).

In experiment [1], `CSc1nnc(COc2ccccc2C2=NOC(c3ccc(Cl)cc3Cl)C2)n1NC(=O)c1ccccc1` (stereo unspecified) came in with an MIC of 32 µg/mL (≈ 57.7 µM). Moreover, in experiment [2], the IC50 amounted to 2.2 µg/mL (≈ 3.97 µM).

With `C=CCSc1nnc(COc2ccccc2C2=NOC(c3ccc(Cl)cc3Cl)C2)n1NC(=O)CCl` (stereo unspecified), 256 µg/mL (≈ 463 µM) was the least that counted as inhibitory in experiment [1] (MIC).

`C/C=C/Sc1nnc(COc2ccccc2C2=NOC(c3ccc(Cl)cc3Cl)C2)n1NC(C)=O` (stereo unspecified): in experiment [1], the MIC is 512 µg/mL (≈ 988 µM).

Consider `CCCCSc1nnc(COc2ccccc2C2=NOC(c3ccc(Cl)cc3Cl)C2)n1NC(C)=O` (stereo unspecified), for which inhibition of growth in experiment [1] (MIC) required 32 µg/mL (≈ 59.9 µM). Besides, in experiment [2], the IC50 came out at 2.6 µg/mL (≈ 4.86 µM).

Turning to `CC(=O)Nn1c(COc2ccccc2C2=NOC(c3ccc(Cl)cc3Cl)C2)nnc1Sc1ccccc1` (stereo unspecified), the MIC in experiment [1] is > 512 µg/mL.

Take `CSc1nnc(COc2ccccc2C2=NOC(c3ccc(Cl)cc3Cl)C2)n1NC(C)=O` (stereo unspecified): in experiment [1], the MIC was 32 µg/mL (≈ 65 µM). In addition, in experiment [2], the IC50 came to 2.7 µg/mL (≈ 5.48 µM).

Regarding `CCSc1nnc(COc2ccccc2C2=NOC(c3ccc(Cl)cc3Cl)C2)n1NC(=O)CCl` (stereo unspecified), the lowest concentration to inhibit growth in experiment [1] (MIC) was 512 µg/mL (≈ 947 µM).

The compound `CO[C@H]1/C=C/O[C@@]2(C)Oc3c(C)c(O)c4c(O)c(c(/C=N/N5CCN(C)CC5)c(O)c4c3C2=O)NC(=O)/C(C)=C\C=C\[C@H](C)[C@H](O)[C@@H](C)[C@@H](O)[C@@H](C)[C@H](OC(C)=O)[C@@H]1C` [RIFAMPIN] had an MIC in experiment [3] of 1 µg/mL (≈ 1.22 µM).

Regarding `NNC(=O)c1ccncc1` [ISONIAZID], in experiment [3], the lowest concentration to inhibit growth (MIC) was 0.1 µg/mL (≈ 0.729 µM).

For `CCOC(=O)CSc1nnc(COc2ccccc2C2=NOC(c3ccc(Cl)cc3Cl)C2)n1NC(=O)c1ccccc1` (stereo unspecified), the MIC in experiment [1] was 64 µg/mL (≈ 102 µM).

Consider `CCOC(=O)CC(=O)CSc1nnc(COc2ccccc2C2=NOC(c3ccc(Cl)cc3Cl)C2)n1NC(C)=O` (stereo unspecified), for which inhibition of growth in experiment [1] (MIC) required 512 µg/mL (≈ 844 µM).

`CSc1nnc(COc2ccccc2C2=NOC(c3ccc(Cl)cc3Cl)C2)n1NC(=O)CCl` (stereo unspecified) came in with an MIC in experiment [1] of 32 µg/mL (≈ 60.7 µM). In addition, the IC50 in experiment [2] came out at 2.7 µg/mL (≈ 5.12 µM).
